Measurements from different studies.
Lines come from different studies, so protocols differ.
Target: Acetylcholinesterase (ACHE, Homo sapiens, UniProt P22303)
Action: inhibitor

The IC50 of `CN(C)c1ccc(/C=N/n2c(-c3cc([N+](=O)[O-])c[nH]3)n[nH]c2=S)c(O)c1` is reported as 21.2 µM (enzyme activity, Ellman).
`C#CCN(C)CCCCCCCCOc1cccc(CN(C)c2c3c(nc4ccccc24)CCCC3)c1` has an IC50 of 4.33 µM (enzyme activity, Ellman).
With `O=C(NCCN1CCCCC1)c1ccc(F)cc1` the IC50 was 3.1 µM (enzyme activity, Ellman).
For `CNC(=O)c1ccc(-c2cnn3ccc(C(=O)N(C)c4ccc(Cl)c(C(=O)O)c4)cc23)cc1`, the IC50 was over 30 µM (cell-free assay).
`COc1ccc(/C=N/n2c(-c3cc([N+](=O)[O-])c[nH]3)n[nH]c2=S)cc1` has an IC50 of 25.1 µM (enzyme activity, Ellman).
`Cn1cc(-c2cc(C(=O)NN=Cc3ccccc3O)no2)c2ccccc21` has an IC50 of over 100 µM (enzyme activity).
For `O=[N+]([O-])c1c[nH]c(-c2n[nH]c(=S)n2/N=C/c2ccc(Cl)c([N+](=O)[O-])c2)c1`, the IC50 was 13.2 µM (enzyme activity, Ellman).
For `CSc1ccc(C=NNC(=O)c2cc(-c3cn(C)c4ccccc34)on2)cc1`, the IC50 was over 100 µM (enzyme activity).
The IC50 of `C#CCN(C)CCCCCCOCc1ccc(CN(C)c2c3c(nc4ccc(C)cc24)CCCC3)cc1` is reported as 45.8 µM (enzyme activity, Ellman).
The IC50 of `COc1ccc(S(=O)(=O)Oc2cccc(C=NNC(=O)c3ccc(F)cc3)c2)cc1` is reported as 0.0895 µM (enzyme activity, Ellman).
`COc1ccc(OC)c(C=NNC(=O)c2cc(-c3cn(C)c4ccccc34)on2)c1` gave an IC50 of over 100 µM (enzyme activity).
`COc1cccc(C(=O)NCCN2CCCCC2)c1` gave an IC50 of 5.2 µM (enzyme activity, Ellman).
`C#CCN(C)CCCCCOCc1ccc(CN(C)c2c3c(nc4ccc(C)cc24)CCCC3)cc1` has an IC50 of 13.4 µM (enzyme activity, Ellman).
With `O=C(NCCN1CCCCC1)c1cccc(Cl)c1` the IC50 was 0.63 µM (enzyme activity, Ellman).
`COc1ccc(S(=O)(=O)Oc2cc(OC)ccc2C=NNC(=O)c2ccc(F)cc2)cc1` has an IC50 of 0.0919 µM (enzyme activity, Ellman).
The IC50 of `O=C(NCCN1CCCCC1)c1ccc(Cl)cc1` is reported as 46 µM (enzyme activity, Ellman).
The IC50 of `Cn1cc(-c2cc(C(=O)NN=Cc3ccccc3Cl)no2)c2ccccc21` is reported as over 100 µM (enzyme activity).
With `C#CCN(C)CCCOc1cccc(CN(C)c2c3c(nc4ccccc24)CCCC3)c1` the IC50 was 2.82 µM (enzyme activity, Ellman).
With `COc1cccc(C=NNC(=O)c2cc(-c3cn(C)c4ccccc34)on2)c1OC` the IC50 was over 100 µM (enzyme activity).
With `O=[N+]([O-])c1c[nH]c(-c2n[nH]c(=S)n2/N=C/c2cc(Cl)cc(Cl)c2)c1` the IC50 was 13.6 µM (enzyme activity, Ellman).
For `O=C(NCCN1CCCCC1)c1cccc(F)c1`, the IC50 was 1.6 µM (enzyme activity, Ellman).
For `O=[N+]([O-])c1c[nH]c(-c2n[nH]c(=S)n2/N=C/c2ccc(Cl)c(Cl)c2)c1`, the IC50 was 14.2 µM (enzyme activity, Ellman).
With `COc1ccc(S(=O)(=O)Oc2ccc(C=NNC(=O)c3ccc(F)cc3)cc2)cc1` the IC50 was 0.0121 µM (enzyme activity, Ellman).
`C#CCN(C)CCCCCOc1cccc(CN(C)c2c3c(nc4ccccc24)CCCC3)c1` gave an IC50 of 2.6 µM (enzyme activity, Ellman).
The IC50 of `Cn1cc(-c2cc(C(=O)NN=Cc3ccncc3)no2)c2ccccc21` is reported as over 100 µM (enzyme activity).
For `O=[N+]([O-])c1c[nH]c(-c2n[nH]c(=S)n2/N=C/c2ccc(F)c(O)c2)c1`, the IC50 was 9.2 µM (enzyme activity, Ellman).
With `O=C(NCCN1CCCCC1)c1ccccc1Cl` the IC50 was 0.09 µM (enzyme activity, Ellman).
`O=[N+]([O-])c1c[nH]c(-c2n[nH]c(=S)n2/N=C/c2ccc(Cl)cc2[N+](=O)[O-])c1` gave an IC50 of 15.1 µM (enzyme activity, Ellman).
For `CNC(=O)c1ccc(-c2cnn3ccc(C(=O)N(C)c4ccc(Cl)c(C(=O)OC)c4)cc23)cc1`, the IC50 was over 30 µM (cell-free assay).
For `O=[N+]([O-])c1c[nH]c(-c2n[nH]c(=S)n2/N=C/c2c(O)cc(O)cc2O)c1`, the IC50 was 6.2 µM (enzyme activity, Ellman).
`C#CCN(C)CCCCCCOCc1ccc(CN(C)c2c3c(nc4ccccc24)CCCC3)cc1` gave an IC50 of 1.57 µM (enzyme activity, Ellman).
